A short description of the series: Toxicity in Atlantic horseshoe crab blood limulus amebocyte lysate by chromogenic endotoxin test. The note with it: limulus polyphemus. The method in brief: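 Endotoxin was measured by chromogenic Limulus amebocyte lysate assay at a sensitivity of ≤0.1 EU/mL.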
Consider `CCCCCCCOc1ccc(C(=O)OC[C@H]2O[C@H](O[C@H]3O[C@H](COC(=O)c4ccc(OCCCCCCC)cc4OCc4ccccc4)[C@@H](OCc4ccccc4)[C@H](OCc4ccccc4)[C@H]3OCc3ccccc3)[C@H](OCc3ccccc3)[C@@H](OCc3ccccc3)[C@@H]2OCc2ccccc2)c(OCc2ccccc2)c1`, for which the Activity result is recorded as “<= 0.1 EU/ml”.

For `O=C(OC[C@H]1O[C@H](O[C@H]2O[C@H](COC(=O)c3ccc(OCc4ccccc4)cc3OCc3ccccc3)[C@@H](OCc3ccccc3)[C@H](OCc3ccccc3)[C@H]2OCc2ccccc2)[C@H](OCc2ccccc2)[C@@H](OCc2ccccc2)[C@@H]1OCc1ccccc1)c1ccc(OCc2ccccc2)cc1OCc1ccccc1`, the Activity entry is listed as “<= 0.1 EU/ml”.

Regarding `Cc1cc(OCc2ccccc2)cc(OCc2ccccc2)c1C(=O)OC[C@H]1O[C@H](O[C@H]2O[C@H](COC(=O)c3c(C)cc(OCc4ccccc4)cc3OCc3ccccc3)[C@@H](OCc3ccccc3)[C@H](OCc3ccccc3)[C@H]2OCc2ccccc2)[C@H](OCc2ccccc2)[C@@H](OCc2ccccc2)[C@@H]1OCc1ccccc1`, the Activity entry is “<= 0.1 EU/ml”.

As for `CCCCCCCCCCCCCCCCCCOc1ccc(C(=O)OC[C@H]2O[C@H](O[C@H]3O[C@H](COC(=O)c4ccc(OCCCCCCCCCCCCCCCCCC)cc4)[C@@H](OCc4ccccc4)[C@H](OCc4ccccc4)[C@H]3OCc3ccccc3)[C@H](OCc3ccccc3)[C@@H](OCc3ccccc3)[C@@H]2OCc2ccccc2)cc1`, the Activity result is reported as “<= 0.1 EU/ml”.

For the molecule `COc1ccc(C(=O)OC[C@H]2O[C@H](O[C@H]3O[C@H](COC(=O)c4ccc(OC)cc4OCc4ccccc4)[C@@H](OCc4ccccc4)[C@H](OCc4ccccc4)[C@H]3OCc3ccccc3)[C@H](OCc3ccccc3)[C@@H](OCc3ccccc3)[C@@H]2OCc2ccccc2)c(OCc2ccccc2)c1`, the Activity entry is given as “<= 0.1 EU/ml”.

For `CCCCOc1ccc(C(=O)OC[C@H]2O[C@H](O[C@H]3O[C@H](COC(=O)c4ccc(OCCCC)cc4OCc4ccccc4)[C@@H](OCc4ccccc4)[C@H](OCc4ccccc4)[C@H]3OCc3ccccc3)[C@H](OCc3ccccc3)[C@@H](OCc3ccccc3)[C@@H]2OCc2ccccc2)c(OCc2ccccc2)c1`, the Activity result is “<= 0.1 EU/ml”.

For the molecule `CCCCCCCCCCCCCCCCCCOc1ccc(C(=O)OC[C@H]2O[C@H](O[C@H]3O[C@H](COC(=O)c4ccc(OCCCCCCCCCCCCCCCCCC)cc4OCc4ccccc4)[C@@H](OCc4ccccc4)[C@H](OCc4ccccc4)[C@H]3OCc3ccccc3)[C@H](OCc3ccccc3)[C@@H](OCc3ccccc3)[C@@H]2OCc2ccccc2)c(OCc2ccccc2)c1`, the Activity entry is listed as “<= 0.1 EU/ml”.

For `CCCCCCCOc1ccc(C(=O)OC[C@H]2O[C@H](O[C@H]3O[C@H](COC(=O)c4ccc(OCCCCCCC)cc4)[C@@H](OCc4ccccc4)[C@H](OCc4ccccc4)[C@H]3OCc3ccccc3)[C@H](OCc3ccccc3)[C@@H](OCc3ccccc3)[C@@H]2OCc2ccccc2)cc1`, the Activity entry is “<= 0.1 EU/ml”.

In the case of `CCCCCCCCCCCCCCCCCCOc1cc(C)c(C(=O)OC[C@H]2O[C@H](O[C@H]3O[C@H](COC(=O)c4c(C)cc(OCCCCCCCCCCCCCCCCCC)cc4OCc4ccccc4)[C@@H](OCc4ccccc4)[C@H](OCc4ccccc4)[C@H]3OCc3ccccc3)[C@H](OCc3ccccc3)[C@@H](OCc3ccccc3)[C@@H]2OCc2ccccc2)c(OCc2ccccc2)c1`, the Activity entry is “<= 0.1 EU/ml”.

Source of the values: ChEMBL document CHEMBL4033780, “Lipidated Brartemicin Analogues Are Potent Th1-Stimulating Vaccine Adjuvants” (J Med Chem, 2018).
